Bioassay records (PubChem BioAssay)
An excerpt weighted towards active compounds, which were near 3% of everything screened.
Rad51 HR inh: Rad51 (human) homologous recombination inhibition. Q06609. hRad51 DNA strand exchange, fluorescence dequenching. inhibition, % at 10 µM. actives 0.085% (n = 200,000). AID 1385;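 active = inhibition above 40% at the single screening dose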;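 note: 0% = DMSO control wells and 100% = blanks with heterologous ssDNA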
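material = hRad51 filaments on single-stranded DNA | reagent = Donor/quencher-labelled 47-bp dsDNA substrate | compound = 10 µM final, single point | schedule = strand-exchange reaction 15 min at room temperature | measured by = fluorescein emission 520 nm, excitation 485 nm | read-out basis = % inhibition versus plate control and blank means | benchmarks = plate controls and plate blanks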
PKD1 kinase inh: blocks activity of human protein kinase D1 | inhibition, % (concentration not given with the values) | actives 0.056% (n = 200,000) | AID 797 | Q15139 | PKD1 kinase fluorescence polarization assay; in the data active = inhibition above about 50%
Target sequence (Q15139 whole entry, looked up): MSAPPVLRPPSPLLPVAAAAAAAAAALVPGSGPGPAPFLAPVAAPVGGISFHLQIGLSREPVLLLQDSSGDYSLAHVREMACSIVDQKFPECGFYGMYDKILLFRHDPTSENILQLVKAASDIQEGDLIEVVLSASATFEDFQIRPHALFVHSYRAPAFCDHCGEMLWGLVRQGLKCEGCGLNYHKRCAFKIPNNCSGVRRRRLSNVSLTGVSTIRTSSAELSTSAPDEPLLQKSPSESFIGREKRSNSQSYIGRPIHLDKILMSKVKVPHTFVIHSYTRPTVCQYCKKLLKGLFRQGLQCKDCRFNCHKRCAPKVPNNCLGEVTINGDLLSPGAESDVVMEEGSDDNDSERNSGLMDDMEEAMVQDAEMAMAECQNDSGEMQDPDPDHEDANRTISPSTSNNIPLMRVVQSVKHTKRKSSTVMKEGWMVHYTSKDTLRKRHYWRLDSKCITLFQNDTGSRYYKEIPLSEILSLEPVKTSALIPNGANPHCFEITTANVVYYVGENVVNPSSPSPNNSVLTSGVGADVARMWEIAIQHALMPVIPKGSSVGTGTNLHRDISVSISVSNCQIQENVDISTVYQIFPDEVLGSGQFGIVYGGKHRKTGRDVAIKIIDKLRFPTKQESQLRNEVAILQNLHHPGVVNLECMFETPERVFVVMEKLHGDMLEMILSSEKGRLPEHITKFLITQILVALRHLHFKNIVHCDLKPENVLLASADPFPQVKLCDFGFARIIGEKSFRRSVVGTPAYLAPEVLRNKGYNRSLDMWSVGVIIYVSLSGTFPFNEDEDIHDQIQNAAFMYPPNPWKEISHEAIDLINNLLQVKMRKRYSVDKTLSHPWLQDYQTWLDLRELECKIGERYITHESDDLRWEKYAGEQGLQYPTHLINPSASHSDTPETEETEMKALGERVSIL
KCC2 mod: modulates chloride dependent transport by human KCC2 | actives 2.2% (n = 190,000) | B-score of Tl+ flux slope (higher = more flux/activation; lower = inhibition) at 10 µM | KCC2 cells, thallium flux FluoZin-2 fluorescence | Q9H2X9;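 active = thallium flux slope and its plate-corrected score both differing from the plate sample mean at a set confidence after two filtering rounds, in either direction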;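 note: slope of fluorescence scaled to starting intensity during 10 to 20 s after thallium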
ROMK mod: modulates human ROMK potassium channel activity. P48048. Tet-inducible ROMK, thallium flux fluorescence; actives lie on both sides. B-score at 10 µM. actives 2% (n = 130,000);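 active = signal ratio slope over the read window, or its plate-corrected B-score, at least 3 SD from the plate mean, either direction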;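 note: B-score of the F/F0 ratio slope over 7 to 12 s after thallium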
KCC2 sec1: confirmation of human KCC2 transport modulators. HEK293-KCC2, thallium flux, FluoZin2 fluorescence; active compounds read high. shares compounds with KCC2 mod. actives 15% (n = 3,700). normalised thallium flux (F/F0 slope) at 10 µM. AID 1713;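 active = thallium flux slope above the same plate's solvent-only control mean plus 3 SD; inconclusive = the two replicate wells disagree; inactive = no significant difference from solvent-only control wells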
KCC2 bumet counter: bumetanide-insensitive thallium flux in KCC2 cells with ouabain, counter-screen | shares compounds with KCC2 mod | HEK293-KCC2 + bumetanide/ouabain, thallium flux FluoZin2; active compounds read high | normalized thallium flux at 10 µM | actives 49% (n = 3,700) | AID 1714;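 active = thallium entry rate above the same plate's blocked-transporter control wells by more than 3 SD; inconclusive = the two repeat wells disagree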;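 note: raw slope of fluorescence over initial fluorescence between 10 and 20 s after thallium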
KCC2 secondary2: confirmation of human KCC2 transport modulators | shares compounds with KCC2 mod | HEK293-KCC2, thallium flux FluoZin2 fluorescence; actives lie on both sides; F/F0 rise rate, 10–20 s post-thallium | normalized thallium flux at 10 µM | actives 23% (n = 3,700);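 active = thallium flux slope more than 3 SD above or below the plate's solvent-only control mean, mostly below; inconclusive = the two repeat wells disagreed; inactive = no significant shift from solvent-only controls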;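 note: raw slope with 0.1% DMSO as baseline and bumetanide as block control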
HEK counter1: acts in parental HEK cells, KCC2 counter-screen | shares compounds with KCC2 mod | actives 46% (n = 3,700) | HEK293 parental cells, thallium flux FluoZin2, ouabain; baseline-ratio fluorescence slope, 10–20 s after thallium | thallium flux rate (normalised fluorescence) at 10 µM;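 active = thallium flux rate significantly above the same plate's solvent-only control wells, beyond their mean plus 3 SD; inconclusive = the two replicate wells gave conflicting results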
KCC2 ouabain: KCC2 (human) modulation, ouabain retest; shares compounds with KCC2 mod; HEK293-KCC2, thallium flux FluoZin2 fluorescence; bidirectional: low = inhibitor, high = activator; raw Tl+ flux slope (below DMSO = inhibition, above = activation) at 10 µM; actives 48% (n = 3,700);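 active = thallium flux slope beyond 3 SD from same-plate DMSO control mean in most replicates, usually higher, sometimes lower; inconclusive = repeat tests gave conflicting results; inactive = no significant difference from controls in most replicates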;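 note: slope of initial-normalized fluorescence between seconds 10 and 20 after thallium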
HEK counter2: counter-screen for KCC2 modulators: effect in parental HEK293 cells | shares compounds with KCC2 mod | thallium flux FluoZin-2 fluorescence slope | thallium flux slope at 10 µM | actives 33% (n = 3,700) | AID 1718;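 active = thallium flux slope above the same plate's solvent-control mean plus 3 SD in both duplicate wells; inconclusive = duplicate wells that disagreed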;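 note: run without ouabain in cells lacking the KCC2 cotransporter; slope of fluorescence scaled to its starting value between 10 and 20 s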
Numbers without * were called inactive; ? = inconclusive; . = not tested or not shown.

SMILES	Rad51 HR inh	PKD1 kinase inh	KCC2 mod	ROMK mod	KCC2 sec1	KCC2 bumet counter	KCC2 secondary2	HEK counter1	KCC2 ouabain	HEK counter2
CN(C)c1ccc(/C=N/NC(=O)c2ccccc2O)o1	23.1	6.0	5.07*	.	0.0104	?	0.0332	0.0106*	0.0203	0.012
Cc1ccc2nc(CSc3nc(C)cc(C)c3C#N)[nH]c2c1	-8.3	4.6	5.94*	-0.0448	0.0166	0.00345	0.0246*	0.00612*	0.0145	0.00935
O=C(N/N=C/c1ccc(-c2cccc([N+](=O)[O-])c2)o1)c1ccc([N+](=O)[O-])cc1	-5.5	-7.4	1.91	-0.492	.	.	.	.	.	.
O=C(CNC(=O)c1cccc(Cl)c1)N/N=C/C=C/c1ccccc1	4.4	2.4	-2.25	0.00328	.	.	.	.	.	.
COCC1CCN(Cc2cn(-c3ccccc3F)nc2-c2cc(C)sc2C)CC1	1.5	-3.1	0.0278	-0.807	.	.	.	.	.	.
Cc1cc(/C=N/NC(=O)c2ccncc2)c(C)n1-c1ccccc1	11.8	-18.3	-1.4	0.825	.	.	.	.	.	.
CC(=O)N1CCCc2cc(S(=O)(=O)N(C)Cc3ccccc3)ccc21	-6.7	-8.1	-4.02*	.	0.00699	0.00649	0.0335	0.00455	?	0.0112
CN(C)c1ccc(C(=O)Nc2nnc(-c3ccc(Cl)cc3)o2)cc1	-8.5	-7.2	20.2*	.	0.00703	0.0598*	0.0457*	0.0537*	0.0511*	0.0264*
N#CC(c1ccccc1)c1ccc2c(C(F)(F)F)cc(C(F)(F)F)nc2n1 (stereo not drawn)	0.1	-1.8	1.72	-0.456	.	.	.	.	.	.
CSC1=NS(=O)(=O)c2c(C)nn(C)c2S1	2.7	.	-4.03*	.	0.00828	0.00667	0.0325	?	0.0191	?
O=C(CSc1nnc(CNc2ccccc2)o1)N1CCCc2ccccc21	.	11.2	-4.92*	-0.108	0.0159	0.00456	0.024*	0.0073	0.0139	0.00958
Cc1nc2c(-c3ccc(Cl)cc3)c(C)[nH]n2c(=O)c1Cc1ccccc1	.	-6.5	4.91*	-0.297	0.00659	0.0129*	?	0.0121*	?	0.0118*
CC(=O)NCC12CC3CC(C1)CC(C(=O)O)(C3)C2	1.1	-13.0	0.265	.	.	.	.	.	.	.
CC(=O)N(Cc1ccccc1)Cc1cn(CCC#N)nc1-c1cccc([N+](=O)[O-])c1	11.5	4.5	-0.0103	1.27	.	.	.	.	.	.
Cc1ccc(C(=O)Nc2scc(-c3ccccc3)c2C(=O)O)o1	-4.2	-5.2	-0.793	0.0666	.	.	.	.	.	.
COc1ccccc1C(=O)NCc1ccccc1	4.5	-1.1	1.28	-0.0676	.	.	.	.	.	.
Cc1nc2c(-c3ccccc3)c(C)[nH]n2c(=O)c1Cc1ccccc1	-15.9	-0.7	4.93*	0.0412	0.00721	0.0195*	0.0313	0.0149*	?	0.0164*
O=C(NC(=S)Nc1ccc2c(c1)OCCO2)c1cccc(Br)c1	-5.7	-5.5	36.8*	.	0.0063	0.0423*	0.0435*	0.0459*	0.0337*	0.0278*
Cn1c(CSc2nc3ccccc3s2)nc2ccccc21	6.6	-3.1	-4.4*	-1.61	0.00588	0.00494	0.0244*	0.00702	?	0.0105
O=C(CNC(=O)Cc1ccc(Cl)cc1)NCc1ccco1	13.1	-0.5	-1.01	-0.107	.	.	.	.	.	.
C/C(=N\NC(=O)c1ccc(Cl)c(Cl)c1)c1ccc(Br)s1	0.9	-10.3	7.17*	.	0.00755	0.00897*	0.0359	0.0225*	0.0253*	0.0169*
CN(C)NC(=S)Nc1cccc(C(F)(F)F)c1	5.7	.	0.205	.	.	.	.	.	.	.
CC1=C(C(=O)OCc2ccccc2)C(c2ccco2)C2=C(CC(C)(C)CC2=O)N1 (stereo not drawn)	1.4	-14.8	-4.32*	-2.88	?	0.00516	0.0294	0.00622	0.0502*	?
C=CCSC(=C(C#N)C#N)c1cc2c([nH]1)CCCC2	-3.1	-6.8	-2.29	.	.	.	.	.	.	.
Cc1cc(-c2nnc(SCC(=O)NC3CCCC3)o2)no1	-0.8	-1.6	7.14*	0.0818	0.00707	0.00465	0.0289	0.0072	0.0175	0.0103
SMILES	Rad51 HR inh	PKD1 kinase inh	KCC2 mod	ROMK mod	KCC2 sec1	KCC2 bumet counter	KCC2 secondary2	HEK counter1	KCC2 ouabain	HEK counter2
COC(=O)C(Cc1ccc(O)cc1)NC(=O)c1ccccc1OC (stereo not drawn)	-1.5	4.3	-5.17*	.	0.00892	?	0.0307	0.00855	0.0176	0.0111
Cc1cc(C)c2[nH]c(O)c(N=NC(=S)NCC3CCCO3)c2c1 (stereo not drawn)	-29.9	-5.9	0.845	0.185	.	.	.	.	.	.
Oc1c(Cl)cc(Cl)c2cccnc12	7.2	-5.2	87.5*	0.533	0.0194*	0.119*	0.0472*	0.098*	0.0956*	0.0318*
O=C1c2sc3nc4c(c(=O)n3c2C(=O)N1c1ccccc1)CCC4	4.5	-5.7	-0.463	1.4	.	.	.	.	.	.
C1CCN(CCCNC2C3CC4CC(C3)CC2C4)C1 (stereo not drawn)	1.7	6.6	0.384	.	.	.	.	.	.	.
FC(F)(F)c1ccc(Cl)c(-n2c(-c3cc(C4CC4)[nH]n3)n[nH]c2=S)c1	12.9	.	4.07*	.	0.0113	0.0157*	0.0354	?	?	0.0122
O=C(N/N=C/c1ccc(-c2cccc(C(F)(F)F)c2)o1)c1cccc(F)c1	3.5	-3.4	12*	.	0.00857	0.016*	0.0331	0.0118*	?	0.0105
CCOC(=O)C(=CNc1cc(C)nn1-c1ccc(Cl)cc1)C(=O)OCC	4.7	0.8	.	0.313	.	.	.	.	.	.
Cc1nc2c(C#N)c(C)[nH]n2c(=O)c1Cc1ccccc1	-0.4	-10.3	-0.585	.	.	.	.	.	.	.
O=C(NC(=S)Nc1ccccc1N1CCCCC1)c1ccccc1	4.5	-1.1	11.9*	-0.114	0.00635	0.0228*	0.0338	0.0112*	0.0277*	?
Cn1cnnc1Sc1ccc(/C=C/C(=O)c2ccc(O)cc2)cc1[N+](=O)[O-]	11.5	-5.8	-0.0268	0.943	.	.	.	.	.	.
CC(c1ccccn1)N(Cc1ccco1)C(=S)Nc1cccc(F)c1 (stereo not drawn)	.	-6.7	-0.00505	-1.01	.	.	.	.	.	.
CC12CC(NC(=O)N1c1cccc(C(=O)NCc3ccccc3)c1)c1ccccc1O2 (stereo not drawn)	.	5.3	.	.	0.00719	?	0.0303	0.00737	0.0195	0.0115
CCOC(=O)Nc1ccc(S(=O)(=O)Nc2nccc(C)n2)cc1	-17.2	-2.5	1.79	.	.	.	.	.	.	.
CCOC(=O)c1c(C)[nH]c(C=C2C(=O)CCCC2=O)c1O	-5.8	-2.5	0.0385	.	.	.	.	.	.	.
